Data as given in PubChem BioAssay AID1899 (The Scripps Research Institute Molecular Screening Center, 2009).
Hit rate of the full screen: of about 300,000 compounds, about 1,000 (0.33%) were called active. The sample holds actives, similar compounds and a random draw of the others, so the mix is not that of the screen.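 Rule for the calls: active = inhibition above the mean of all tested compounds plus 3 SD, set per screening campaign (cut at about 45% in these data); inactive = the rest.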

Test system: HCV core protein (residues 1-106) dimerization
Test: blockers of core106 self-association – biochemical, TR-FRET, high-throughput, primary screen (AID 1899)
Settings: TR-FRET GST/Flag-core106 dimerization, 1536-well; at 5 µM; active compounds read high
Procedure, shortened: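 System: GST/Flag-tagged HCV core106 proteins. Incubation: compound-protein-antibody incubation 4 h at 22.5 °C. Technique: HTRF with 340 nm excitation, 617/671 nm emission. Medium: KF-containing HEPES buffer, pH 7.45, DTT, CHAPS, BSA. Read-out: inhibition (%) from 671 over 617 nm ratio. Also added: Eu(K)-anti-GST 90 ng/mL plus XL665-anti-Flag 1 µg/mL.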

Compound | inhibition
COc1ccc(NC(=O)CCNC(=O)Cn2ccc3ccccc3c2=O)c(OC)c1 | -5.48% (inactive)
Cc1nc2c(c(C)nn2-c2ccccc2)c(C)c1C | -4.33% (inactive)
CC1=C(/C=C/C(C)=C/C=C/C(C)=C/C=C/C=C(C)/C=C/C=C(C)/C=C/C2=C(C)CCCC2(C)C)C(C)(C)CCC1 | 69.5% (active)
Cc1c(-c2cccc(Cl)c2)nc2ccccc2c1C(=O)OCC(=O)N(C)C1CCS(=O)(=O)C1 (stereo not drawn) | 1.86% (inactive)
C=CCOC(=O)C1=C(C)NC(SCC(=O)OCC)=C(C#N)C1c1ccc(C)cc1 (stereo not drawn) | 59.5% (active)
CC(C)c1ccc(C2C(C(=O)c3ccco3)=C(O)C(=O)N2CC2CCCO2)cc1 (stereo not drawn) | -4.24% (inactive)
CCOC(=O)c1c(C)[nH]c(C2=NNC(=NC(C)COC)SC2)c1C (stereo not drawn) | -2.46% (inactive)
Nc1nc(O)c(CC(=O)O)s1 | -10.1% (inactive)
O=C(Nc1cccc2ncccc12)C(Cl)(Cl)Cl | -1.9% (inactive)
CC(=O)c1ccc(S(=O)(=O)N2CCN(c3nc4c(C)c(C)ccc4cc3C#N)CC2)cc1 | 60.9% (active)
C[C@@H]1CC[C@@]2(OC1)O[C@H]1C[C@H]3[C@@H]4CC=C5C[C@@H](O)[C@H](O)C[C@]5(C)C4CC[C@]3(C)[C@H]1[C@@H]2C (stereo partly drawn) | -14.2% (inactive)
O=C(N/N=C/C=C/c1ccco1)c1cccs1 | 11.6% (inactive)
CC(c1ccco1)N(C(=O)c1ccc(S(=O)(=O)N2CCCCC2)cc1)c1ccccn1 (stereo not drawn) | -1.02% (inactive)
CCOC(=O)C1CSC(CC(=O)Nc2ccc(OCC)cc2)C(=O)N1 (stereo not drawn) | -5.22% (inactive)
Fc1cccc(Cl)c1CSc1ccc(-c2ccco2)nn1 | 19.9% (inactive)
CCOc1ccc(C(=O)NC(=S)Nc2ccc(N3CCOCC3)c(Cl)c2)cc1[N+](=O)[O-] | 15.3% (inactive)
CCCc1nc2c(c(=O)c3ccccc3n2C)c(=O)n1C1CCCCCC1 | 10.2% (inactive)
CNC(=O)C1CCN(S(=O)(=O)c2c(C)noc2/C=C/c2cccc(C)c2)CC1 | -2.65% (inactive)
O=C(O)CCCC(=O)N1N=C(c2ccco2)CC1c1ccco1 (stereo not drawn) | -3.41% (inactive)
CCCCCCCCCCCCCCCC(=O)OC/C=C(C)/C=C/C=C(C)/C=C/C1=C(C)CCCC1(C)C | 2.75% (inactive)
O=C(NNC(=S)NC(=O)c1cn(-c2ccccc2)nc1-c1ccccc1)c1ccncc1 | -3.87% (inactive)
Cc1ccc(NC(=O)c2csc3c2CCCC3)cc1 | 5.39% (inactive)
O=C(Nc1ccncc1)c1cc(-c2ccccn2)nc2ccc(Br)cc12 | -6.91% (inactive)
Cc1ccccc1NC(=O)CN1C(=O)N/C(=C\c2cccn2-c2cccc(C(=O)O)c2)C1=O | -4.12% (inactive)
CCOC(=O)Cn1c(=O)oc2cc(S(=O)(=O)N(C)Cc3ccco3)ccc21 | -1.55% (inactive)
CCOC(=O)C1=C(C)NC(C)=C(C(=O)OCC)C1C1=COCCO1 | -7.86% (inactive)
CCOc1ccccc1/C=c1\sc2nc(-c3ccco3)nn2c1=O | 62.2% (active)

Compound | inhibition
CS(=O)(=O)C1=NN2C(=N)/C(=C\c3ccc(OCCOc4ccccc4)cc3)C(=O)N=C2S1 | 18.8% (inactive)
C=C1CCN([C@@H](Cc2ccccc2)C(=O)N2CCOCC2)S(=O)(=O)c2ccccc21 | 5.65% (inactive)
CCNC(=O)c1sccc1-n1cccc1 | 0.55% (inactive)
COc1ccc(/C=C/C2=CC(C)(C)NC(=S)N2)c(OC)c1 | 3.61% (inactive)
CCn1cc(C(=O)N2CC(C)CC(C)C2)c(=O)c2cc(S(=O)(=O)N3CCCC3)ccc21 (stereo not drawn) | -3.07% (inactive)
COC(=O)CCCC1=CC2=CC(=O)C(C)(OC(=O)c3cccs3)C(=O)C2=CN1CC1CC1 (stereo not drawn) | -6.02% (inactive)
CS(=O)(=O)c1ccc2c(c1)SC1=NC(=O)/C(=C/c3ccco3)C(=N)N12 | 79.4% (active)
CN1/C(=c2/s/c(=C3/C(=O)N(c4ccccc4)NC3=Nc3ccccc3)n(C)c2=O)C(C)(C)c2ccccc21 | 21.6% (inactive)
COc1ccc(/C=N/NC(=O)c2ccc(Cl)cc2)cc1COC(C)=O | -6.24% (inactive)
CCOc1ccccc1NC(=O)Cc1cccs1 | 55.5% (active)
CCn1c(C)c(C)c2cc(C(=O)N3CCN(c4cccc(C)c4C)CC3)ccc21 | 18% (inactive)
COc1ccc(S(=O)(=O)N2CCN(c3ncnc4c(-c5ccccc5)nsc34)CC2)cc1 | 5.78% (inactive)
CC(C)(C)OC(=O)NCCCC1=CC2=CC(=O)C(C)(OC(=O)c3ccco3)C(=O)C2=CO1 (stereo not drawn) | 28.9% (inactive)
COc1ccc(OCC(=O)NN2Cc3ccccc3C2=N)cc1 | -6.41% (inactive)
O=c1cc(O)nc(SCc2ccccc2Cl)[nH]1 | -5.09% (inactive)
c1ccc(CSc2nnc(-c3ccco3)c(-c3ccco3)n2)cc1 | 63.8% (active)
Cc1ccc(N=C2NC(=O)/C(=C/C=C/c3ccco3)S2)cc1C | 61.8% (active)
CCOc1ccc(/C=C(/NC(=O)c2ccccc2)C(=O)NCCC(=O)O)cc1 | 2.36% (inactive)
Cc1ccc2nc(-c3ccncc3)cc(C(=O)Nc3ccncc3)c2c1 | 8.74% (inactive)
COC(=O)c1cc(-c2cccs2)nc2ccccc12 | 3.48% (inactive)
CC1(OC(=O)CCc2ccccc2)C(=O)C=C2C=C(c3ccc(C#N)cc3)N(CCc3ccccn3)C=C2C1=O (stereo not drawn) | 13.8% (inactive)
O=C(N/N=C/c1ccc(O)cc1)/C(=C/c1ccc([N+](=O)[O-])cc1)NC(=O)c1ccccc1 | 10.4% (inactive)
CC1(OC(=O)C2CCCC2)C(=O)C=C2C=C(c3ccc(C#N)cc3)OC=C2C1=O (stereo not drawn) | 53.6% (active)
COc1ccc2c(CN3CCN(S(=O)(=O)c4cccs4)CC3)cc(=O)oc2c1 | 11.7% (inactive)
O=c1cc(CN2CCN(S(=O)(=O)/C=C/c3ccccc3)CC2)c2ccc(O)cc2o1 | 52.2% (active)
CCOC(=O)c1cc(C#N)c(N2CCCCC2)nc1-c1ccccc1 | 13.8% (inactive)
